The source made the active and inactive calls.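 How the source made its calls, unless noted: active means viability loss from added drug above about 55%, and viability with drug at most 40%, in both replicates (limit read from the data, passing the limit was not always enough); inconclusive means both conditions met in only one replicate; inactive means neither replicate meets both conditions.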

Experimental findings from PubChem BioAssay are described below.

Experiment [1] in a line: SK-BR-3 cell growth inhibitors, pilot screen, 24 h, human (AID 572;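 active means viability at or below 10% of carrier control in both of two separate runs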;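 further: compound exposure lasted between 18 and 24 h rather than exactly 24 h; 100% = carrier-treated control wells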). The note with it: SK-BR-3 viability, CellTiter-Glo luminescence, at 10 µM, stronger effect = lower value.
Experiment [2] can be described thus: HUVEC growth inhibition – cell-based, human, primary screen (AID 575;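 active means viability at or below 30% in both replicate assays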;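 further: 100% = median of untreated cell wells with 0.1% DMSO on each plate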). The note with it: HUVEC proliferation, CellTiter-Glo luminescence, 72 h; at 10 µM; stronger effect = lower value. In short, it runs like this: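 Assay system: Primary human umbilical vein endothelial cells | Quantity: 1250 cells per well | Medium: Supplemented EBM, 2% fetal bovine serum | Detection: CellTiter-Glo luminescence measuring cellular ATP | Read-out: % viability vs DMSO wells | Plate: Collagen-coated 384-well format | Times: 72 h exposure, 37 °C, 5% CO2, 30 min RT equilibration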
For orientation: Cellular ATP, detected with luciferase, serves as a proxy for viable cell number.

Experiment [3] can be described thus: reversal of MRP1-mediated doxorubicin resistance, pilot screen, H69AR cells, doxorubicin co-treatment (AID 601). To be noted: CellTiter-Glo, 72 h, at 10 µM; for differential viability (reversal): stronger effect = higher value.
Experiment [4] is described as follows: 384-well plate pilot, post-Golgi transport modulator project, inhibition of yeast transport mutant growth (AID 636; in the data active means inhibition above about 31%). To be noted: absorbance 615 nm, about 18 h, stronger effect = higher value.
Experiment [5] can be described thus: growth suppression of yeast trafficking mutant, preliminary HTS, modulators of trafficking downstream of Golgi apparatus project, 1536-format plate, OD 615 nm (AID 637; in the data active means inhibition above about 30%). The note with it: yeast transport mutant growth, absorbance 615 nm, 18 h; stronger effect = higher value.
[6] abbreviates: H69AR cells + 2 uM doxorubicin, measured here: viability with 2 uM doxorubicin, stronger effect = lower value.
The mark [7] stands for this setting: H69AR cells, compound alone cytotoxicity.

Take `C=C(C)C1Cc2c(C)nn(-c3nc(C)cc(C)n3)c2C1` (stereo unspecified): the viability (usually a read-out of living cells in per cent, often relative to untreated cells) is 105% (inactive) in experiment [1], 71.7% (inactive) in experiment [2], 73.7% in experiment [3] (setting [6]) and 52.3% in experiment [3] (setting [7]). For the same compound, the differential viability (reversal) in experiment [3] (H69AR cells + 2 uM doxorubicin) was -21.4% (inactive). Besides, the inhibition (in general, the drop in the measured response relative to a control, in per cent) in experiment [4] is -6.58% (inactive); in experiment [5], 13.4% (inactive).
Consider `COc1ccc2cc(C(c3nnnn3C(C)(C)C)N3CCc4ccccc4C3)c(=O)[nH]c2c1` (stereo unspecified), for which the viability in experiment [1] was 81% (inactive); in experiment [2], 48.3% (inactive); in experiment [3] (setting [6]), 23.1%; in experiment [3] (setting [7]), 49.1%. The differential viability (reversal) in experiment [3] (H69AR cells + 2 uM doxorubicin) is 26% (inactive). Further, the inhibition in experiment [4] was -5.33% (inactive); in experiment [5], -2.36% (inactive).
As for `CC(C)(C)c1ccc(C(O)CCCN2CCC(C(O)(c3ccccc3)c3ccccc3)CC2)cc1` (stereo unspecified), the viability in experiment [1] was 91% (inactive); in experiment [2], 1.7% (active); in experiment [3] (setting [6]), 1.16%; in experiment [3] (setting [7]) it was 1.54%. Further, the differential viability (reversal) in experiment [3] (H69AR cells + 2 uM doxorubicin) is 0.38% (inactive). Besides, the figures for the inhibition in experiment [4] and in experiment [5] were -1.95% (inactive) and -1% (inactive), respectively.
As to `O=C(CSc1nc2cc(S(=O)(=O)N3CCOCC3)ccc2o1)NC1CCCc2ccccc21` (stereo unspecified), the viability in experiment [1] is 61% (inactive); in experiment [2] it was 84.7% (inactive); in experiment [3] (setting [6]) it was 74.4%; in experiment [3] (setting [7]), 70.2%. Further, the differential viability (reversal) in experiment [3] (H69AR cells + 2 uM doxorubicin) is -4.17% (inactive). The inhibition was -3.6% (inactive) in experiment [4] and -5.82% (inactive) in experiment [5].
As for `CC(C)CCn1c(SCC#N)nc2c(sc3ccccc32)c1=O`, the viability is 102% (inactive) in experiment [1], 41.2% (inactive) in experiment [2], 53.6% in experiment [3] (setting [6]) and 55.8% in experiment [3] (setting [7]). For the same compound, the differential viability (reversal) in experiment [3] (H69AR cells + 2 uM doxorubicin) was 2.2% (inactive). The inhibition in experiment [4] is -2.24% (inactive); in experiment [5], -7.14% (inactive).
On to `O=C(c1cc2nc(-c3ccco3)cc(C(F)(F)F)n2n1)N1CCN(c2ccccn2)CC1`, for which the viability in experiment [1] is 101% (inactive); in experiment [2] it was 66.5% (inactive); in experiment [3] (setting [6]), 66.1%; in experiment [3] (setting [7]), 54.3%. The differential viability (reversal) in experiment [3] (H69AR cells + 2 uM doxorubicin) was -11.9% (inactive). Further, the inhibition in experiment [4] was -3.2% (inactive); in experiment [5], 0.18% (inactive).
Consider `CN(C)c1ccc(O)c2c1CC1CC3[C@@H](N(C)C)C(=O)C(C(N)=O)=C(O)[C@]3(O)C(=O)C1=C2O` (stereo partly specified), for which the viability in experiment [1] is 92% (inactive); in experiment [2], 92.6% (inactive); in experiment [3] (setting [6]) it was 39.2%; in experiment [3] (setting [7]), 32.7%. Moreover, the differential viability (reversal) in experiment [3] (H69AR cells + 2 uM doxorubicin) was -6.56% (inactive). For the same compound, the inhibition in experiment [4] was 2.73% (inactive); in experiment [5] it was 29.7% (inactive).
For the compound `COc1cc2cc(C(c3nnnn3C3CCCC3)N3CCCCCC3)c(=O)[nH]c2cc1OC` (stereo unspecified), the viability in experiment [1] was 114% (inactive); in experiment [2], 92.3% (inactive); in experiment [3] (setting [6]), 59.7%; in experiment [3] (setting [7]), 59.1%. Further, the differential viability (reversal) in experiment [3] (H69AR cells + 2 uM doxorubicin) was -0.62% (inactive). Further, the inhibition is -3.87% (inactive) in experiment [4] and -2.91% (inactive) in experiment [5].
As to `OCCN1CCN(CCCN2c3ccccc3Sc3ccc(Cl)cc32)CC1`, the viability in experiment [1] is 53% (inactive); in experiment [2], 1.56% (active); in experiment [3] (setting [6]), 5.27%; in experiment [3] (setting [7]), 1.41%. Also, in experiment [3] (H69AR cells + 2 uM doxorubicin), the differential viability (reversal) was -3.86% (inactive). The inhibition was -3.38% (inactive) in experiment [4] and 47.3% (active) in experiment [5].
As to `CC(C)(C)OC(=O)N1CC=C2C(C#N)=C(N)C(C#N)(C#N)C(c3cccs3)C2C1` (stereo unspecified), the viability was 65% (inactive) in experiment [1], 53.9% (inactive) in experiment [2], 57.8% in experiment [3] (setting [6]) and 52.8% in experiment [3] (setting [7]). Also, the differential viability (reversal) in experiment [3] (H69AR cells + 2 uM doxorubicin) was -5.04% (inactive). In addition, the values for the inhibition in experiment [4] and in experiment [5] were -1.92% (inactive) and -0.16% (inactive), respectively.
For `CN1CCN(CCCN2c3ccccc3Sc3ccc(C(F)(F)F)cc32)CC1`, the viability in experiment [1] is 91% (inactive); in experiment [2], 2.21% (active); in experiment [3] (setting [6]), 4.2%; in experiment [3] (setting [7]), 1.03%. Besides, the differential viability (reversal) in experiment [3] (H69AR cells + 2 uM doxorubicin) is -3.17% (inactive). Further, the inhibition in experiment [4] is 1.43% (inactive); in experiment [5], 53.8% (active).
Turning to `N#Cc1cc2c(nc1SCC(=O)Nc1sc3c(c1C#N)CCC3)CCCCC2`, the viability in experiment [1] is 82% (inactive); in experiment [2], 79.5% (inactive); in experiment [3] (setting [6]), 57.4%; in experiment [3] (setting [7]), 40.9%. Further, the differential viability (reversal) in experiment [3] (H69AR cells + 2 uM doxorubicin) is -16.5% (inactive). The inhibition in experiment [4] is -7.84% (inactive); in experiment [5], -8.91% (inactive).
Consider `O=S1(=O)Nc2c(ccc3cccnc23)-c2ccccc21`, for which the viability in experiment [1] is 122% (inactive); in experiment [2], 8.06% (active); in experiment [3] (setting [6]) it was 56%; in experiment [3] (setting [7]) it was 49.2%. Also, in experiment [3] (H69AR cells + 2 uM doxorubicin), the differential viability (reversal) was -6.77% (inactive). In addition, the inhibition is -7.5% (inactive) in experiment [4] and 9.84% (inactive) in experiment [5].
Take `O=C(Nc1ccc2[nH]c3c(c2c1)CCCC3)c1ccco1`: the viability was 82% (inactive) in experiment [1], 73.1% (inactive) in experiment [2], 66.7% in experiment [3] (setting [6]) and 63.1% in experiment [3] (setting [7]). In addition, in experiment [3] (H69AR cells + 2 uM doxorubicin), the differential viability (reversal) was -3.58% (inactive). The inhibition was -8.67% (inactive) in experiment [4] and -2.73% (inactive) in experiment [5].
Take `CCOC(=O)c1[nH]c2ccc(Br)cc2c1NC(=O)CCN1CCC(C(=O)OCC)CC1`: the viability in experiment [1] was 115% (inactive); in experiment [2], 77.3% (inactive); in experiment [3] (setting [6]) it was 33.2%; in experiment [3] (setting [7]), 45.2%. Further, in experiment [3] (H69AR cells + 2 uM doxorubicin), the differential viability (reversal) was 12% (inactive). Also, the inhibition in experiment [4] is -2.53% (inactive); in experiment [5], 1.27% (inactive).
In the case of `C=CCSc1nnc2n(CCc3ccccc3)c(=O)c3c4c(sc3n12)COC(C)(C)C4`, the viability in experiment [1] was 124% (inactive); in experiment [2], 72.5% (inactive); in experiment [3] (setting [6]), 13.8%; in experiment [3] (setting [7]) it was 47%. The differential viability (reversal) in experiment [3] (H69AR cells + 2 uM doxorubicin) was 33.1% (inactive). For the same compound, the results for the inhibition in experiment [4] and in experiment [5] were -4.38% (inactive) and 1.13% (inactive), respectively.
For the compound `O=C(Cn1c(=O)oc2ccccc21)Nc1ccc(S(=O)(=O)N2CCCCC2)cc1`, the viability was 106% (inactive) in experiment [1], 89.2% (inactive) in experiment [2], 59.9% in experiment [3] (setting [6]) and 65.1% in experiment [3] (setting [7]). Further, the differential viability (reversal) in experiment [3] (H69AR cells + 2 uM doxorubicin) was 5.17% (inactive). Moreover, the results for the inhibition in experiment [4] and in experiment [5] were 1.92% (inactive) and -2.58% (inactive), respectively.
For the compound `COC1=CC(=O)CC(C)C12Oc1c(Cl)c(OC)cc(OC)c1C2=O` (stereo unspecified), the viability is 100% (inactive) in experiment [1], 62.8% (inactive) in experiment [2], 50% in experiment [3] (setting [6]) and 18.1% in experiment [3] (setting [7]). In addition, the differential viability (reversal) in experiment [3] (H69AR cells + 2 uM doxorubicin) was -31.8% (inactive). For the same compound, the inhibition in experiment [4] was -2.99% (inactive); in experiment [5] it was -5.67% (inactive).
